From PubChem
PglD inh: PglD (C. jejuni) enzyme inhibition | purified PglD enzyme, DTNB colorimetric CoA detection | inhibition, % at 12.5 µM | hit rate 0.098% among 360,000; in the data active means inhibition above about 16%, passing the limit was not always enough; inconclusive means no clear call, values can overlap the other calls
FN deposition inh: fibronectin deposition inhibition | AH1F fibroblasts, Alexa488-fibronectin deposition fluorescence, overnight | inhibition, % at 12.6 µM | hit rate 0.086% among 350,000 | AID 743247;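 active means mean inhibition across replicates of 30% or more, regardless of how many single replicates reach that level; inconclusive means mean under 30% yet at least half of replicates reach 30%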;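 further: positive control wells lacked labelled fibronectin entirely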
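Schedule: 1 h cell adhesion before compound, then overnight fibronectin incubation; test system: AH1F fibroblast monolayer depositing Alexa488-labelled fibronectin into matrix; quantity: 10000 AH1F cells per well; probe or stimulus: fluorescent fibronectin at 24 nM final; signal: fluorescence, ex 485 nm, em 525 nm; evaluation: percent inhibition as loss of matrix-bound fibronectin fluorescence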
HIV Env fusion: blocks HIV Env-driven cell-cell fusion | HeLa-JRFL Env/CEM21 cell fusion, luciferase | inhibition, % at 12.3 µM | hit rate 1.1% among 360,000;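 active means mean replicate inhibition score of at least 50 and every replicate individually at or above 50; inconclusive means only one of the two criteria met; inactive means mean below 50 and not all replicates reaching 50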;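 further: 0% = plate neutral controls and 100% = maraviroc near 300 nM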
rRNA inh HTS: selective bacterial rRNA inhibition in E. coli; E. coli WT GFP vs humanized-ribosome RFP mutants, fluorescence, 24 h; active compounds read low; DMSO median 0, no signal -100; GFP signal change (wild-type ribosome), % (test concentration not listed); hit rate 1.6% among 350,000;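 active means significant combined selectivity score with lowered wild-type GFP, culture density cut under 30%, mutant RFP and density less affected; inactive means any of these conditions unmet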
DENV2 CPE rescue: protects cells from dengue virus 2 cytopathic effect | DENV2-infected cells, cytopathic effect rescue, plate reader | CPE inhibition, % at 9.99 µM | hit rate 1.7% among 350,000 | AID 651640; in the data active means CPE inhibition above about 20%, passing the limit was not always enough; inconclusive means no clear call, values can overlap the other calls; tested in BHK-21 cells;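 further: 0% = median of neutral control wells and 100% = median of positive control wells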
PGC1a acetyl inh: modulators of PGC1a acetylation. U2OS PGC1a acetylation, AlphaScreen anti-acetyl-lysine; with virally co-expressed GCN5 acetyltransferase. inhibition, % at 15.6 µM. hit rate 0.17% among 350,000. AID 651687;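 active means every replicate shows inhibition of at least 40%; inconclusive means mean inhibition at least 40% but some replicate below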;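 further: 0% = neutral control wells and 100% = positive control wells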
* = called active by the depositor; ? = inconclusive; . = not tested or not shown; [ ] = remark or other dose. Rows were chosen to be rich in hits. Some 3.5% of all compounds tested hit in one or more screens of this group.

SMILES	PglD inh	FN deposition inh	HIV Env fusion	rRNA inh HTS	DENV2 CPE rescue	PGC1a acetyl inh
CNC(=O)/C(C#N)=C/c1c(N(Cc2ccccc2)Cc2ccccc2)nc2c(C)cccn2c1=O	-3	3	.	.	.	0
CC(=O)N1C[C@H]2CON(C)[C@H]2C[C@H]1c1ccc(-c2ccccc2)cc1	-3	8	23	-2	0	2
C[C@@H]1CN([C@H](C)CO)C(=O)c2cc(N(C)C)ccc2O[C@@H]1CN(C)S(=O)(=O)c1ccccc1	2	.	-6[16.7 µM]	2	-1	-2
Cc1ccc(S(=O)(=O)N(C)C[C@@H]2OCCCC[C@@H](C)Oc3ccc(NS(=O)(=O)c4c(C)noc4C)cc3C(=O)N([C@H](C)CO)C[C@@H]2C)cc1	-9	-6	-30	16	-2	4
CCc1ccc(CN2CCN(C(=O)c3cccc(OC)c3OC)CC2)cc1	0	-8	89*	-8	.	-10
Cn1cnc(S(=O)(=O)N[C@H]2CC[C@@H](CC(=O)Nc3ccc(-c4ccccc4)cc3)O[C@H]2CO)c1	-5	.	-13[16.7 µM]	-4	?	.
Cc1no[n+]([O-])c1COc1cccc(/C=N/Nc2nncn2N)c1	.	3	50	-2	1	50*
Cc1ccc(-c2nc(NC(=O)CSc3nnc(C)s3)ns2)cc1	-2	-24	14	-4	-1	.
C[C@H]1CN([C@@H](C)CO)C(=O)c2cc(NC(=O)Nc3ccc4c(c3)OCO4)ccc2O[C@H]1CN(C)S(=O)(=O)c1ccc(Cl)cc1	-2	-1	65*[16.7 µM]	-2	-5	-10
Nc1cc(-c2ccccc2)nn1S(=O)(=O)c1ccc(F)cc1	-2	9	79*	-4	-6	0
C[C@@H]1CN([C@H](C)CO)S(=O)(=O)c2ccc(C#CCN(C)C)cc2O[C@H]1CN(C)Cc1ccccn1	2	-25	-7[16.7 µM]	-3	-2	-3
COc1ccc(S(=O)(=O)N2CCN(C(=O)c3sccc3-c3ccccc3)CC2)cc1	-3	0	32	-4	.	-9
C[C@@H]1CN([C@H](C)CO)C(=O)Cc2cc(NC(=O)Nc3ccccc3)ccc2O[C@H]1CN(C)C(=O)Nc1ccc2c(c1)OCO2	3	.	5[16.7 µM]	1	-1	7
CCOc1ccc([C@@H]2CC=C(C(=O)O)CN2S(=O)(=O)c2ccc(C)cc2)cc1	-1	-5	-14	-26*	-3	.
Cc1ccc(S(=O)(=O)N2C[C@H]3[C@H]4C(=O)N(C5CCCCC5)C(=O)[C@H]4CC(=O)[C@H]3[C@@H]2c2cccc3ccccc23)cc1	1	-4	35	9	-8	-13
O=C(C1CCOCC1)N1C[C@H]2[C@@H](c3ccccc31)[C@@H](CO)N2C(=O)c1ccccc1	6	.	.	7	97*	7
O=c1c2cc(Br)ccc2[nH]c(=S)n1Cc1ccccn1	.	4	.	1	31*	.
CC(=O)N(C)C[C@@H]1Oc2ncc(-c3cccnc3)cc2C(=O)N([C@H](C)CO)C[C@H]1C	1	5	15[16.7 µM]	0	-2	3
C[C@@H]1CN([C@H](C)CO)C(=O)c2cc(C3=CCCCC3)cnc2O[C@@H]1CN(C)C(=O)c1ccccc1	.	-5	.	4	-15	8
CCCC#Cc1ccc([C@H]2[C@@H](CO)N3C(=O)CN(C(=O)NC4CCCC4)C[C@@H]23)cc1	.	.	.	2	31*	-16
COc1ccc2c3c([nH]c2c1)[C@@H](CO)N(C(=O)CN(C)C)CC31CN(Cc2ccccc2)C1	.	.	.	1	39*	-20
COc1cccc(S(=O)(=O)N2CC[C@@H]3[C@H](CO)N(C)c4ccc(C5=CCCCC5)cc4[C@@H]32)c1	3	-23	.	7	.	11
COCCN(C[C@@H]1N[C@@H](CO)[C@H]1c1ccc(-c2cccnc2)cc1)C(C)=O	-2	2	.	2	30*	-1
Cc1cc(OCC(=O)NC(Cc2ccc(Cl)cc2)C(=O)O)c2c(C)c(C)c(=O)oc2c1 (stereo not given)	4	.	.	.	92*	-4
COCC(=O)Nc1cccc2ccccc12	.	0	-21	.	.	.
